Experimental data taken from ChEMBL document CHEMBL3853309, “Lovastatin Analogues from the Soil-Derived Fungus Aspergillus sclerotiorum PSU-RSPG178” (J Nat Prod, 2016).
Active and inactive are the calls of the source. No cut-off for these calls is given here.

Tests used:
[1] = target: T1, 3-hydroxy-3-methylglutaryl-coenzyme A reductase (Homo sapiens) (UniProt P04035); test: Inhibition of human HMGR catalytic domain at 200 uM using HMG-CoA as substrate measured every 20 secs for 10 mins relative to control
T1 sequence (whole entry): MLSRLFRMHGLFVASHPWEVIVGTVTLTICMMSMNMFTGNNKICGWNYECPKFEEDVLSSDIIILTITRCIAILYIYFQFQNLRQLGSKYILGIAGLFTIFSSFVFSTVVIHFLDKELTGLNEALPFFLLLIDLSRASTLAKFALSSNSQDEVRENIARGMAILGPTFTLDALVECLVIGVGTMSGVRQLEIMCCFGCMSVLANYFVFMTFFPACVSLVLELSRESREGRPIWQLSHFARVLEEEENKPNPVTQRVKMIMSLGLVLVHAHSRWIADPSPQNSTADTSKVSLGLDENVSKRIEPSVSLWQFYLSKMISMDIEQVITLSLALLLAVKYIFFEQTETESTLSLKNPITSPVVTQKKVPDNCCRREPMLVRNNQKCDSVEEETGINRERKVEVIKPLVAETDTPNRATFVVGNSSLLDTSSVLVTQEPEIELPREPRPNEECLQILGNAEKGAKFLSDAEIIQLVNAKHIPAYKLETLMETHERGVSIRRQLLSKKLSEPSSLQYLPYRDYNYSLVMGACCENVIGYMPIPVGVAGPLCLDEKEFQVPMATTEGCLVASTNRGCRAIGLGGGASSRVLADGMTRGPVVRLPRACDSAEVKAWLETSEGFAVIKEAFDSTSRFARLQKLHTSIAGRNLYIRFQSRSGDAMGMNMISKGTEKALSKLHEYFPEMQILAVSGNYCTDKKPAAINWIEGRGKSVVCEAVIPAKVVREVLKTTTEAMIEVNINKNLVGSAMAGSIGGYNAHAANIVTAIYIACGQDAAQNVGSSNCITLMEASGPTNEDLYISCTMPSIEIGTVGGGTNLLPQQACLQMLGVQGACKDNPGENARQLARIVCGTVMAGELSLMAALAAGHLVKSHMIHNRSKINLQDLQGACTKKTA
In short: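 Sigma HMG-CoA reductase kit, modified: 1× assay buffer, NADPH, HMG-CoA (800 μM final), test compound at 200 μM final; reaction started by adding human HMGR catalytic domain (0.6 μM final) at 37 °C. NADPH oxidation followed at 340 nm for 10 min, 20 s intervals.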

[2] = Cytotoxicity against African green monkey Vero cells; format: toxicity, cell-based; details: African green monkey (Chlorocebus sabaeus)
In short: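 Vero (African green monkey kidney fibroblast) cells tested in triplicate by the Hunt et al. method; ellipticine positive control.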

[3] = Cytotoxicity against human MCF7 cells by resazurin microplate assay; format: functional, cell-based
In short: (§1)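 KB and MCF-7 cells assayed by resazurin microplate method; positive controls ellipticine and doxorubicin for KB, doxorubicin and tamoxifen for MCF-7.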

[4] = Cytotoxicity against human KB cells by resazurin microplate assay; format: functional, cell-based; in short: as §1
[5] = target: T1, 3-hydroxy-3-methylglutaryl-coenzyme A reductase (Homo sapiens); test: Binding affinity to human HMGR catalytic domain at 50 uM in presence of 800 to 3200 uM HMG-CoA as substrate measured every 20 secs for 10 mins
In short: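 Direct-interaction test: compound at 50 μM with HMG-CoA at 800, 1600 and 3200 μM, plus NADPH and human HMGR catalytic domain at 37 °C. Activity read at 340 nm for 10 min at 20 s intervals, reported as percent inhibition versus untreated control; n = 3.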

Plasmodium falciparum = test: Antimalarial activity against multi-drug-resistant Plasmodium falciparum K1 by microculture radioisotope technique; format: functional
In short: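 Parasite: P. falciparum K1 (multidrug-resistant). Growth inhibition read by a microculture radioisotope method adapted from a published protocol. Dihydroartemisinine and mefloquine served as reference standards.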

[6] = target: T2, 3-hydroxy-3-methylglutaryl-coenzyme A reductase (Homo sapiens, UniProt P04035); test: Inhibition of human HMGR catalytic domain using 800 uM HMG-CoA as substrate measured every 20 secs for 10 mins
T2 sequence (P04035 whole entry): T1 sequence (whole entry)
In short: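 Dose-response format of the kit assay: 1× buffer, NADPH, 800 μM HMG-CoA, graded compound concentrations, human HMGR catalytic domain 0.6 μM final added to start at 37 °C.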

[7] = target: T1, 3-hydroxy-3-methylglutaryl-coenzyme A reductase (Homo sapiens); details: 1 uM

inhibition [1] [%] | SMILES | IC50 [2] [µM] | IC50 [3] [µM] | IC50 [4] [µM] | other results
20.4 | CC[C@H](C)C(=O)O[C@H]1C[C@@H](C)[C@H](OC(C)=O)C2=C[C@@H](OC(C)=O)[C@H](C)[C@H](CC[C@@H]3CC=CC(=O)O3)[C@H]21 | 8.4 | 74.7 | 19.8 | –
42 | CC[C@H](C)C(=O)O[C@H]1C[C@@H](C)C=C2C=C[C@H](C)[C@H](CC[C@@H]3C[C@@H](O)CC(=O)O3)[C@H]21 [LOVASTATIN] | 2.2 | – | 15.6 | Activity [5]: Active
– | C[C@H]1[C@@H](O)O[C@@H]2O[C@@]3(C)CC[C@H]4[C@H](C)CC[C@@H]1[C@@]24OO3 [ARTENIMOL] | – | – | – | IC50 (Plasmodium falciparum): 0.0023 µM
– | COc1cccc2c1C(=O)c1c(O)c3c(c(O)c1C2=O)C[C@@](O)(C(=O)CO)C[C@@H]3O[C@H]1C[C@H](N)[C@H](O)[C@H](C)O1 [DOXORUBICIN] | – | 6.75 | – | –
17.2 | CC[C@H](C)C(=O)O[C@H]1C[C@@H](C)C[C@@H]2C=C[C@H](C)[C@H](CC[C@@H]3CC=CC(=O)O3)[C@@H]12 | 14.5 | – | 15.2 | –
50 | CC[C@H](C)C(=O)O[C@H]1C[C@@H](C)[C@H](O)C2=C[C@@H](O)[C@H](C)[C@H](CC[C@@H]3CC=CC(=O)O3)[C@H]21 | 40 | – | 31.6 | IC50 [6]: 387 µM; Activity [5]: Active
– | O[C@@H](c1cc(C(F)(F)F)nc2c(C(F)(F)F)cccc12)[C@H]1CCCCN1 [(S,R)-MEFLOQUINE] | – | – | – | IC50 (Plasmodium falciparum): 0.0269 µM
– | CC[C@H](C)C(=O)O[C@H]1C[C@H](O)C=C2C=C[C@H](C)[C@H](CC[C@@H](O)C[C@@H](O)CC(=O)O)[C@H]21 | – | – | – | inhibition [7]: 90.4%
– | Cc1c2ccncc2c(C)c2c1[nH]c1ccccc12 [ELLIPTECINE] | 1 | – | 2.03 | –
– | CC/C(=C(\c1ccccc1)c1ccc(OCCN(C)C)cc1)c1ccccc1 [TAMOXIFEN] | – | 6.99 | – | –

SMILES | inhibition [1] [%] | IC50 [2] [µM] | IC50 [3] [µM] | IC50 [4] [µM] | other results
CC[C@H](C)C(=O)O[C@H]1C[C@@H](C)C=C2C=C[C@H](C)[C@H](CC[C@@H]3CC=CC(=O)O3)[C@H]21 | 8.4 | 8.1 | 57.3 | 20.1 | –
